The subject of assay [1] is Nucleic Acid. In words: Ratio of binding constant of compound binding to human quadruplex DNA over that of duplex DNA. The class given is nucleic-acid assay. The gist of the method: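 Streptavidin-chip SPR (BIAcore 2000/3000) with biotinylated quadruplex or -AATT- duplex DNA loaded at 25 nM. Run in HEPES buffer pH 7.4 (0.20 M KCl, 3 mM EDTA, P20) at 25 °C. Steady-state RU from sensorgram plateaus, flow 10–30 µL/min, plotted against free compound concentration to fit binding constants. Value is the ratio of quadruplex to duplex constants.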

The subject of assay [2] is IMR-90. Nature of the assay: Cytotoxicity in human IMR90 cells by SRB assay. The class given is functional, cell-based. (In SRB staining, fixed cells bind dye roughly in proportion to their protein.)
In assay [3] the test system is MCF7. In words: Cytotoxicity in human MCF7 cells by SRB assay. The class given is functional, cell-based.
In assay [4] the target is Telomerase reverse transcriptase (Homo sapiens, UniProt O14746). In words: Inhibition of telomerase activity from human A2780 cells. The class given is functional, cell-based. Summed up:
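TRAP assay with A2780 protein extract, Bradford-quantified. ACX primer (1 µM) and Taq added, 33 PCR cycles. Products on 10% PAGE with SYBR Green I, quantified by gel scanning against a no-protein or heat-inactivated control. Result reported as telEC50.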

The target of assay [5] is DNA polymerase I, thermostable (Thermus aquaticus) (UniProt P19821). Nature of the assay: Inhibition of TAQ polymerase activity at 2 uM. Summed up: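 PCR with TS forward primer, NT reverse primer (0.5 µM), TSNT template (200 pM), 1 mM MgCl₂, 20 µM dNTPs and 1.25 U Taq, plus compound. Run: 92 °C 2 min, then 33 cycles of 92/52/72 °C. 36 bp product resolved on 10% polyacrylamide gel, stained with SYBR Green I.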

Assay [6] deals with MCF7. In words: Increase in senescence in MCF7 cells by staining with SA-beta-Gal at 1 uM. The class given is functional, cell-based. Conditions: Homo sapiens. The gist of the method: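 MCF7 cells in DMEM, counted and reseeded on day 1, treated that day and re-dosed on day 4 each week, over 4 weeks. Weekly, 1 × 10⁵ cells seeded with compound for about 24 h, then fixed and stained with X-gal solution (citrate/phosphate pH 6.0, ferro/ferricyanide) overnight at 37 °C. Blue cells counted by light microscopy as percentage of total versus vehicle control.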

Molecules are shown by their SMILES. Active and inactive are the calls of the source. The rule behind the calls is not given here.

Telomerase reverse transcriptase, sequence (O14746 whole entry): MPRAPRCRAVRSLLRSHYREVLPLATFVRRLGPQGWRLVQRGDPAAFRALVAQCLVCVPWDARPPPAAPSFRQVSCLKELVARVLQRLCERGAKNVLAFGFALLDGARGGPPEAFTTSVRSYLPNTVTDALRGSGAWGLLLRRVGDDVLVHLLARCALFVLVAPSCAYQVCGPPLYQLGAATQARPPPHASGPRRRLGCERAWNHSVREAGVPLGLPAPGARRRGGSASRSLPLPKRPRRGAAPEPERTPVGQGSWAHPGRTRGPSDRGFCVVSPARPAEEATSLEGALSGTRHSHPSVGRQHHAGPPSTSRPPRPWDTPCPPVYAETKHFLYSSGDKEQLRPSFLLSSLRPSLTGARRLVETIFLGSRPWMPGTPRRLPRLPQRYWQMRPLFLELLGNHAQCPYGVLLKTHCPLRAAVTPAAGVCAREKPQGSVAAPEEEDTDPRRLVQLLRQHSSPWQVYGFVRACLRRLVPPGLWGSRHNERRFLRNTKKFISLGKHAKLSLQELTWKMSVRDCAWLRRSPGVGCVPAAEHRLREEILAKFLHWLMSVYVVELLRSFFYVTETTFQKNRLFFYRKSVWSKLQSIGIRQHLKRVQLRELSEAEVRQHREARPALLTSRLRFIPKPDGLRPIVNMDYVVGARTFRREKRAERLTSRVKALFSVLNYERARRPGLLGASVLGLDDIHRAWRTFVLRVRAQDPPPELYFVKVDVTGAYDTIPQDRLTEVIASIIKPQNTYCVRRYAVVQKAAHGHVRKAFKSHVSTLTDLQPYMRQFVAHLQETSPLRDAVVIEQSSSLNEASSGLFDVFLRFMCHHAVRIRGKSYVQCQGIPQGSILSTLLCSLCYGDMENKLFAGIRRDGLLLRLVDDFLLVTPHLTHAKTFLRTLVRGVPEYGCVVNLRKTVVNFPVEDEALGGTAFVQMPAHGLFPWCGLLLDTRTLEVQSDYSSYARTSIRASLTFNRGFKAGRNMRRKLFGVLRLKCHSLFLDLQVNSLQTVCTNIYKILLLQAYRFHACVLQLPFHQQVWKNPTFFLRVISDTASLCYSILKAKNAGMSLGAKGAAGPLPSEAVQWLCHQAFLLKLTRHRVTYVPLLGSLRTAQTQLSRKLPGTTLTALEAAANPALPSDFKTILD
DNA polymerase I, thermostable (Thermus aquaticus), sequence (P19821 whole entry): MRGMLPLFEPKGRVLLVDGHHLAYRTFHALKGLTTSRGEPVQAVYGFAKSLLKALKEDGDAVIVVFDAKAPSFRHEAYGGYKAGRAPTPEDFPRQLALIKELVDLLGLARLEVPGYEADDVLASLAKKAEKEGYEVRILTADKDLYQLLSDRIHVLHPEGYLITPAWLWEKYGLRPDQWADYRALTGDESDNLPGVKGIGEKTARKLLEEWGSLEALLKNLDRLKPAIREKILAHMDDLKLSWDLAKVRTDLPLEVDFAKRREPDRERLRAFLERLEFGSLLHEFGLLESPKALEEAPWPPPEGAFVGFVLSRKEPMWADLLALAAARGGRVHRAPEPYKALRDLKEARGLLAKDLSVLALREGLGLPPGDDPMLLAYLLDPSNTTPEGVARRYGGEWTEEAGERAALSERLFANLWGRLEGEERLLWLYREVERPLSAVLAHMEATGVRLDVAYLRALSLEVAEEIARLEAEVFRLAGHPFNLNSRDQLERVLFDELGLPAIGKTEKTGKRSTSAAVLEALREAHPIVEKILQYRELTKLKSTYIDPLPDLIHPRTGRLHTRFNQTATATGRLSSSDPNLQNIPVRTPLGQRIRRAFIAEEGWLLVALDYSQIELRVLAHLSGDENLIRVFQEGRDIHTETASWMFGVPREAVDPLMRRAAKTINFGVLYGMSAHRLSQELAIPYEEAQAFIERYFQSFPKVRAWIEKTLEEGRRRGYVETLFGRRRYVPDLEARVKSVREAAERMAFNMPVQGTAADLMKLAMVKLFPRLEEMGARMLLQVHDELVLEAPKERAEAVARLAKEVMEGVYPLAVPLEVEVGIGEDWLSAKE

Broadly, the IC50 is the point on the concentration scale where inhibition reaches its midpoint. A high value points to a need for much substance. What is called EC50 is the midpoint of the concentration-response curve. Low values mean a more potent agent, high ones a less potent agent. On to `O=C(CCCCN1CCCC1)Nc1ccc2c(Nc3ccc(NC(=O)CCN4CCCC4)cc3)c3ccc(NC(=O)CCCCN4CCCC4)cc3nc2c1`, for which, in assay [1], the Ratio was 1.6. The IC50 in assay [2] and in assay [3] was more than 25 µM in each case. In assay [4], this compound came in with an EC50 of 0.255 µM.

The inhibition is the relative decrease from the control value, in per cent. As to `CN(C)c1ccc(Nc2c3ccc(NC(=O)CCCCCN4CCCC4)cc3nc3cc(NC(=O)CCCCCN4CCCC4)ccc23)cc1`, in assay [1], the Ratio amounted to 5.8. The IC50 in assay [2] and in assay [3] was more than 25 µM each time. The compound further yielded an inhibition in assay [5] of less than 25%. In addition, in assay [4], the EC50 amounted to 6.91 µM.

As for `O=C(CCN1CCCC1)Nc1ccc2c(Nc3ccc(NC(=O)CN4CCCC4)cc3)c3ccc(NC(=O)CCN4CCCC4)cc3nc2c1`, the Ratio in assay [1] worked out at 10.9. In addition, the IC50 in assay [2] and in assay [3] was more than 25 µM in each case. Further, the EC50 in assay [4] is 0.167 µM.

As to `O=C(CCCCCN1CCCC1)Nc1ccc2c(Nc3ccc(NC(=O)CCN4CCCC4)cc3)c3ccc(NC(=O)CCCCCN4CCCC4)cc3nc2c1`, in assay [1], the Ratio worked out at 72. Besides, the IC50 in assay [2] and in assay [3] was more than 25 µM throughout. Further, in assay [4], a half-maximal response (EC50) required 0.146 µM.

With `O=C(CCCN1CCCC1)Nc1ccc2c(Nc3ccc(NC(=O)CCN4CCCC4)cc3)c3ccc(NC(=O)CCCN4CCCC4)cc3nc2c1`, the Ratio in assay [1] was determined as 0.6. The IC50 in assay [2] and in assay [3] was more than 25 µM in each case. The compound further gave an EC50 in assay [4] of 0.326 µM.

Consider `O=C(CN1CCCC1)Nc1ccc2cc3ccc(NC(=O)CN4CCCC4)cc3nc2c1`, for which the Ratio in assay [1] is 1.2. Further, a half-maximal response in assay [4] (EC50) required 5.2 µM.

Regarding `CN(C)c1ccc(Nc2c3ccc(NC(=O)CCCCN4CCCC4)cc3nc3cc(NC(=O)CCCCN4CCCC4)ccc23)cc1`, in assay [1], the Ratio was determined as 4.5. Besides, the IC50 in assay [2] and in assay [3] was more than 25 µM each time. Moreover, the inhibition in assay [5] is less than 25%. This compound yielded an EC50 in assay [4] of 1.93 µM.

As for `CN(C)c1ccc(Nc2c3ccc(NC(=O)CCCN4CCCC4)cc3nc3cc(NC(=O)CCCN4CCCC4)ccc23)cc1`, in assay [1], the Ratio turned out to be 48. The half-inhibitory concentration (IC50) is more than 25 µM in assay [2] and 8.75 µM in assay [3]. Further, in assay [6], the result was Active. In addition, the inhibition in assay [5] was less than 25%. In addition, the EC50 in assay [4] was found to be 0.099 µM.

As for `O=C(CCN1CCCC1)Nc1ccc(Nc2c3ccccc3nc3ccccc23)cc1`, in assay [4], the EC50 is more than 20 µM.

In the case of `O=C(CCN1CCCC1)Nc1ccc(Nc2c3ccc(NC(=O)CCN4CCCC4)cc3nc3cc(NC(=O)CCN4CCCC4)ccc23)cc1`, in assay [1], the Ratio is 29. In addition, the concentration for half-maximal inhibition (IC50) in assay [2] and in assay [3] was more than 25 µM throughout. In assay [4], this compound yielded an EC50 of 0.067 µM.

Take `O=C(CCCN1CCCC1)Nc1ccc(Nc2c3ccc(NC(=O)CCN4CCCC4)cc3nc3cc(NC(=O)CCN4CCCC4)ccc23)cc1`: in assay [1], the Ratio stood at 12.8. Moreover, the IC50 in assay [2] and in assay [3] was more than 25 µM in each case. Besides, in assay [4], the response was half-maximal at 0.117 µM (EC50).

As to `CN(C)c1ccc(Nc2c3ccc(NC(=O)CCN4CCCC4)cc3nc3cc(NC(=O)CCN4CCCC4)ccc23)cc1`, the Ratio in assay [1] is 31. This compound showed an IC50 in assay [2] of more than 25 µM. The compound also came in with an inhibition in assay [5] of less than 25%.

For the origin of these results see ChEMBL document CHEMBL1147736, “Trisubstituted acridines as G-quadruplex telomere targeting agents. Effects of extensions of the 3,6- and 9-side chains on quadruplex binding, telomerase activity, and cell proliferation” (J Med Chem, 2006).
